Data taken from ChEMBL document CHEMBL4261486, “2-Arylaminobenzothiazole-arylpropenone conjugates as tubulin polymerization inhibitors” (Medchemcomm, 2017).
pIC50: −log10 of the molar value. The source made the active and inactive calls. No cut-off for these calls is given here.

Experiments:
A549 = assay: Antiproliferative activity against human A549 cells after 48 hrs by sulforhodamine B assay; type: functional, cell-based; conditions: A549, 48 h
How it was run: (§1)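 Cells grown in DMEM with 10% FBS at 37 °C under 5% CO2. Plated cells were allowed 24 h before drug, then exposed continuously for 48 h at 0.01, 0.1, 1, 10 and 100 μM. Monolayers were fixed with cold 10% TCA for 1 h at 4 °C and stained with 0.057% SRB in 1% acetic acid for 30 min. Bound dye was read at 510 nm. IC50 is the 50% growth-inhibitory concentration, using time-zero and control readings.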

HeLa [1] = assay: Antiproliferative activity against human HeLa cells after 48 hrs by sulforhodamine B assay; type: functional, cell-based; how it was run: as §1
MDA-MB-231 = assay: Antiproliferative activity against human MDA-MB-231 cells after 48 hrs by sulforhodamine B assay; type: functional, cell-based; conditions: MDA-MB-231, 48 h; how it was run: as §1
MIA PaCa-2 = assay: Antiproliferative activity against human MIAPaCa2 cells after 48 hrs by sulforhodamine B assay; type: functional, cell-based; conditions: MIA PaCa-2, 48 h; how it was run: as §1
HeLa [2] = assay: Cell cycle arrest in human HeLa cells assessed as accumulation at G2/M phase at 3 uM after 24 hrs by propidium iodide staining based flow cytometry (reference value: 33.4%); type: functional
HeLa [3] = assay: Upregulation of cyclin-B1 expression in human HeLa cells at 3 uM after 24 hrs by Western blot analysis; type: functional, cell-based
How it was run: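 HeLa cells were treated with 3 μM for 24 h, with a DMSO vehicle control. Cyclin B1 protein was detected by immunoblot with tubulin as loading control.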

HeLa [4] = assay: Induction of cyclin-B1 mRNA expression in human HeLa cells by qRT-PCR analysis; type: functional, cell-based
[5] = Inhibition of bovine brain tubulin polymerization pretreated followed by GTP addition measured at 1 min interval for 1 hr by fluorescence reporter based assay; parameters: species or system Bos taurus
How it was run: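 Bovine brain tubulin (2 mg/mL) was pre-incubated with compound at 1, 2, 3, 4 and 5 μM. The buffer was PEM (80 mM PIPES, 0.5 mM EGTA, 2 mM MgCl2, pH 6.9) with 10 μM fluorescent reporter and 1 mM GTP at 37 °C. Fluorescence (ex 360 / em 420 nm) was read every min for 1 h. IC50 was derived from these concentrations.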

Tubulin (Homo sapiens) [6] = molecular target: T1, Tubulin (Homo sapiens) (UniProt P68371+Q9H4B7+P0DPH7+P68366+Q13509+Q71U36+P04350+Q3ZCM7+P07437+P68363+Q9BQE3+Q6PEY2+Q13885+Q9BVA1+Q9BUF5); assay: Inhibition of tubulin polymerization in human HeLa cells assessed as disruption of microtubule organization at 3 uM after 24 hrs by DAPI staining based confocal microscopic analysis; type: cell-based
How it was run: (§2)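 HeLa cells on coverslips were exposed to 3 μM for 24 h and fixed in 3.5% formaldehyde in PBS. They were permeabilized with Triton X-100/Tween-20 and blocked in 2% BSA. Primary antitubulin antibody (1:200) was applied for 4 h, then FITC anti-mouse secondary (1:500) for 1 h. Nuclei were counterstained with DAPI and imaged by confocal microscopy at 60×, with a DMSO control.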

Tubulin (Homo sapiens) [7] = molecular target: T1, Tubulin (Homo sapiens); assay: Inhibition of tubulin polymerization in human HeLa cells assessed as increase of tubulin in soluble fraction at 3 uM after 24 hrs by Western blot analysis; type: cell-based
How it was run: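 HeLa cells, 1 × 10^5 per well, were treated for 24 h (3 μM for test conjugates). The soluble fraction was extracted with warm PIPES/Triton lysis buffer for 3 min at 30 °C, and the remaining polymerized fraction was taken in Laemmli buffer. Equal volumes were run by SDS-10% PAGE and immunoblotted for α-tubulin (1:2000) with HRP secondary and ECL detection.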

HeLa [8] = assay: Induction of apoptosis in human HeLa cells assessed as appearance of condensed nuclei at 1 uM after 24 hrs by Hoechst […] staining based fluorescence microscopic analysis; type: functional, cell-based
How it was run: (§3)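 HeLa cells, 5 × 10^4 per well, were allowed 24 h to adhere. They were then exposed to 1 μM for 24 h at 37 °C and fixed in 4% paraformaldehyde for 10 min at 4 °C. Staining was with Hoechst […] at 5 μg/mL for 30 min at room temperature. Nuclear morphology was scored by fluorescence microscopy (ex 350, em 460 nm).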

HeLa [9] = assay: Induction of mitochondrial membrane potential loss in human HeLa cells at 1 uM after 24 hrs by Rh-123 staining based spectrofluorimetric method relative to control; type: functional
How it was run: (§4)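 HeLa cells, seeded at 5 × 10^5 cells per mL overnight, were exposed to 1 μM for 24 h. Cells were trypsinized and incubated in PBS with Rhodamine-123 (10 μg/mL) for 30 min at room temperature, then washed. Fluorescence was read on a spectrofluorometer relative to control. Data are mean ± SD of three independent experiments.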

HeLa [10] = assay: Induction of reactive oxygen species generation in human HeLa cells at 1 uM after 24 hrs by carboxy-DCFH-DA staining based fluorescence microscopic analysis; type: functional, cell-based
How it was run: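 Cells were treated with 1 μM for 24 h, then loaded with carboxy-DCFH-DA (10 μM) for 30 min at room temperature in the dark. They were resuspended in PBS at 5 × 10^4 cells per mL. DCF fluorescence was read by spectrofluorometer (ex 488 / em 525 nm per methods; 485/535 nm per legend), and images were taken by fluorescence microscopy.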

Tubulin (Homo sapiens) [11] = molecular target: T1, Tubulin (Homo sapiens); assay: Inhibition of tubulin polymerization in human HeLa cells assessed as appearance of irregular microtubule at 3 uM after 24 hrs by DAPI staining based confocal microscopic analysis; type: cell-based; how it was run: as §2
Tubulin (Homo sapiens) [12] = molecular target: T1, Tubulin (Homo sapiens); assay: Inhibition of tubulin polymerization in human HeLa cells assessed as appearance of rounded microtubule at 3 uM after 24 hrs by DAPI staining based confocal microscopic analysis; type: cell-based; how it was run: as §2
HeLa [13] = assay: Induction of mitochondrial membrane potential loss in human HeLa cells assessed as collapse of the mitochondrial membrane potential at 1 uM after 24 hrs by Rh-123 staining based spectrofluorimetric method relative to control; type: functional; how it was run: as §4
HeLa [14] = assay: Induction of apoptosis in human HeLa cells assessed as appearance of condensed nuclei after 24 hrs by Hoechst […] staining based fluorescence microscopic analysis; type: functional, cell-based; how it was run: as §3

COc1ccc2nc(-c3ccc(N/C=C\C(=O)c4ccc(OC)c(F)c4)c(C)c3)sc2c1
pIC50 (A549): 5.85
pIC50 (HeLa [1]): 6.22
pIC50 (MDA-MB-231): 5.70
pIC50 (MIA PaCa-2): 5.64
Activity (HeLa [2]): 86.1%
Activity (HeLa [3]): Active
Activity (HeLa [4]): Active
pIC50 [5]: 5.54
inhibition (Tubulin (Homo sapiens) [6]): Active
inhibition (Tubulin (Homo sapiens) [7]): Active
Activity (HeLa [8]): Active
Activity (HeLa [9]): 30%
Activity (HeLa [10]): Active
inhibition (Tubulin (Homo sapiens) [11]): Active
inhibition (Tubulin (Homo sapiens) [12]): Active

COc1ccc2nc(-c3ccc(N/C=C\C(=O)c4ccc(OC)c(F)c4)cc3)sc2c1
pIC50 (A549): 6.05
pIC50 (HeLa [1]): 6.30
pIC50 (MDA-MB-231): 5.96
pIC50 (MIA PaCa-2): 5.89
Activity (HeLa [2]): 88.7%
Activity (HeLa [3]): Active
Activity (HeLa [4]): Active
pIC50 [5]: 5.66
inhibition (Tubulin (Homo sapiens) [6]): Active
inhibition (Tubulin (Homo sapiens) [7]): Active
Activity (HeLa [8]): Active
Activity (HeLa [13]): 40%
Activity (HeLa [10]): Active
inhibition (Tubulin (Homo sapiens) [11]): Active
inhibition (Tubulin (Homo sapiens) [12]): Active

COC(=O)Nc1nc2cc(C(=O)c3cccs3)ccc2[nH]1 [NOCODAZOLE]
pIC50 (A549): 6.09
pIC50 (HeLa [1]): 6.08
pIC50 (MDA-MB-231): 6.15
pIC50 (MIA PaCa-2): 6.04
Activity (HeLa [2]): 87.5%
pIC50 [5]: 5.74
Activity (HeLa [14]): Active
Activity (HeLa [10]): Active
